In ChEMBL document CHEMBL1687738, “Effect of Candida glabrata FKS1 and FKS2 mutations on echinocandin sensitivity and kinetics of 1,3-beta-D-glucan synthase: implication for the existing susceptibility breakpoint” (Antimicrob Agents Chemother, 2009):
Values after ≈ are worked out from the molar mass of the structure shown. Starred links: 1 amine or outer side, 2 acyl side, 3 side chain; linkers in the order of their positions; H or OH if unused. Positions of bridges follow the written chain, without caps; N, C: chain ends. Non-standard residues stand in square brackets, D forms with d. Residues, ends and D or L forms follow the SMILES beside them. *: point of attachment. hTyr(3S-OH,4S-OH,3'-OSO3H) = N[C@H](C(=O)O)[C@H](O)[C@@H](O)c1ccc(O)c(OS(=O)(=O)O)c1; pTerphenylCO(4''-OnC5H11) = CCCCCOc1ccc(-c2ccc(-c3ccc(C(=O)*)cc3)cc2)cc1; Orn(4R-OH,5R-OH) = O=C([C@H](C[C@@H](O)[C@@H](O)N[*:3])N[*:1])[*:2]; hTyr(3S-OH,4S-OH) = N[C@H](C(=O)O)[C@H](O)[C@@H](O)c1ccc(O)cc1; Pro(3S-OH,4S-Me) = C[C@H]1CN[C@H](C(=O)O)[C@H]1O; X1 = CCCCCOc1ccc(-c2cc(-c3ccc(C(=O)*)cc3)no2)cc1; Gln(3R-OH) = NC(=O)C[C@@H](O)[C@H](N)C(=O)O; Hyp = O=C(O)[C@@H]1C[C@@H](O)CN1

Assays:
[1] = molecular target: 1,3-beta-glucan synthase component FKS1 (Candida glabrata, UniProt E2GKZ4, F625S); test: Inhibition of Candida glabrata isolate 42997 1,3-beta-D-glucan synthase Fks1p F625S mutant/wild type Fks2p; parameters: species or system Nakaseomyces glabratus
Outline: (§1)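 Cells grown in YPD broth at 35°C with vigorous shaking to early stationary phase. Membrane protein extracted and glucan synthase partially purified by product entrapment. Filtration polymerization assay measured [3H]glucose incorporation into product, started by adding enzyme. Echinocandin serial dilutions spanned 0.01–10,000 ng/ml, with 1% DMSO controls for anidulafungin. IC50 from variable-slope sigmoidal fit.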

[2] = Inhibition of Candida glabrata ATCC 90030 wild type 1,3-beta-D-glucan synthase; parameters: species or system Nakaseomyces glabratus; outline: as §1
Nakaseomyces glabratus [3] = test: Antifungal activity against Candida glabrata isolate 3830 expressing wild type Fks1p and Fks2p S663P mutant by CLSI method in presence of 50% human serum; format: functional
Outline: (§2)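 Broth microdilution MIC per CLSI M27-A3 in RPMI 1640 supplemented with 50% serum. Caspofungin and micafungin stocks in sterile water; anidulafungin stock in 100% DMSO; stocks kept at −86°C.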

Nakaseomyces glabratus [4] = test: Antifungal activity against Candida glabrata isolate 51916 expressing wild type Fks1p and Fks2p P667T mutant by CLSI method in presence of 50% human serum; format: functional; outline: as §2
Nakaseomyces glabratus [5] = test: Antifungal activity against Candida glabrata isolate 234 expressing wild type Fks1p and Fks2p F659V mutant by CLSI method; format: functional
Outline: (§3)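 Broth microdilution MIC per CLSI M27-A3 in RPMI 1640 medium without serum. Caspofungin and micafungin stocks in sterile water; anidulafungin stock in 100% DMSO; stocks kept at −86°C.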

Nakaseomyces glabratus [6] = test: Antifungal activity against Candida glabrata isolate 3168 expressing wild type Fks1p and Fks2p by CLSI method; format: functional; outline: as §3
[7] = Inhibition of Candida glabrata isolate 31498 1,3-beta-D-glucan synthase wild type Fks1p/Fks2p F659 deletion mutant; parameters: species or system Nakaseomyces glabratus; outline: as §1
[8] = Inhibition of Candida glabrata isolate 42971 1,3-beta-D-glucan synthase Fks1p D632Y mutant/Fks2p R1377STOP mutant; parameters: species or system Nakaseomyces glabratus; outline: as §1
Nakaseomyces glabratus [9] = test: Antifungal activity against Candida glabrata isolate 41026 expressing wild type Fks1p and Fks2p F659S mutant by CLSI method; format: functional; outline: as §3
Nakaseomyces glabratus [10] = test: Antifungal activity against Candida glabrata isolate 42031 expressing wild type Fks1p and Fks2p D666E mutant by CLSI method; format: functional; outline: as §3
1,3-beta-glucan synthase = 1,3-beta-glucan synthase (Candida glabrata, UniProt F5BCZ9, D666G); test: Inhibition of Candida glabrata isolate 41400 1,3-beta-D-glucan synthase wild type Fks1p/Fks2p D666G mutant; parameters: species or system Nakaseomyces glabratus; outline: as §1
Sequence of 1,3-beta-glucan synthase (F5BCZ9 entry or part of it D666G): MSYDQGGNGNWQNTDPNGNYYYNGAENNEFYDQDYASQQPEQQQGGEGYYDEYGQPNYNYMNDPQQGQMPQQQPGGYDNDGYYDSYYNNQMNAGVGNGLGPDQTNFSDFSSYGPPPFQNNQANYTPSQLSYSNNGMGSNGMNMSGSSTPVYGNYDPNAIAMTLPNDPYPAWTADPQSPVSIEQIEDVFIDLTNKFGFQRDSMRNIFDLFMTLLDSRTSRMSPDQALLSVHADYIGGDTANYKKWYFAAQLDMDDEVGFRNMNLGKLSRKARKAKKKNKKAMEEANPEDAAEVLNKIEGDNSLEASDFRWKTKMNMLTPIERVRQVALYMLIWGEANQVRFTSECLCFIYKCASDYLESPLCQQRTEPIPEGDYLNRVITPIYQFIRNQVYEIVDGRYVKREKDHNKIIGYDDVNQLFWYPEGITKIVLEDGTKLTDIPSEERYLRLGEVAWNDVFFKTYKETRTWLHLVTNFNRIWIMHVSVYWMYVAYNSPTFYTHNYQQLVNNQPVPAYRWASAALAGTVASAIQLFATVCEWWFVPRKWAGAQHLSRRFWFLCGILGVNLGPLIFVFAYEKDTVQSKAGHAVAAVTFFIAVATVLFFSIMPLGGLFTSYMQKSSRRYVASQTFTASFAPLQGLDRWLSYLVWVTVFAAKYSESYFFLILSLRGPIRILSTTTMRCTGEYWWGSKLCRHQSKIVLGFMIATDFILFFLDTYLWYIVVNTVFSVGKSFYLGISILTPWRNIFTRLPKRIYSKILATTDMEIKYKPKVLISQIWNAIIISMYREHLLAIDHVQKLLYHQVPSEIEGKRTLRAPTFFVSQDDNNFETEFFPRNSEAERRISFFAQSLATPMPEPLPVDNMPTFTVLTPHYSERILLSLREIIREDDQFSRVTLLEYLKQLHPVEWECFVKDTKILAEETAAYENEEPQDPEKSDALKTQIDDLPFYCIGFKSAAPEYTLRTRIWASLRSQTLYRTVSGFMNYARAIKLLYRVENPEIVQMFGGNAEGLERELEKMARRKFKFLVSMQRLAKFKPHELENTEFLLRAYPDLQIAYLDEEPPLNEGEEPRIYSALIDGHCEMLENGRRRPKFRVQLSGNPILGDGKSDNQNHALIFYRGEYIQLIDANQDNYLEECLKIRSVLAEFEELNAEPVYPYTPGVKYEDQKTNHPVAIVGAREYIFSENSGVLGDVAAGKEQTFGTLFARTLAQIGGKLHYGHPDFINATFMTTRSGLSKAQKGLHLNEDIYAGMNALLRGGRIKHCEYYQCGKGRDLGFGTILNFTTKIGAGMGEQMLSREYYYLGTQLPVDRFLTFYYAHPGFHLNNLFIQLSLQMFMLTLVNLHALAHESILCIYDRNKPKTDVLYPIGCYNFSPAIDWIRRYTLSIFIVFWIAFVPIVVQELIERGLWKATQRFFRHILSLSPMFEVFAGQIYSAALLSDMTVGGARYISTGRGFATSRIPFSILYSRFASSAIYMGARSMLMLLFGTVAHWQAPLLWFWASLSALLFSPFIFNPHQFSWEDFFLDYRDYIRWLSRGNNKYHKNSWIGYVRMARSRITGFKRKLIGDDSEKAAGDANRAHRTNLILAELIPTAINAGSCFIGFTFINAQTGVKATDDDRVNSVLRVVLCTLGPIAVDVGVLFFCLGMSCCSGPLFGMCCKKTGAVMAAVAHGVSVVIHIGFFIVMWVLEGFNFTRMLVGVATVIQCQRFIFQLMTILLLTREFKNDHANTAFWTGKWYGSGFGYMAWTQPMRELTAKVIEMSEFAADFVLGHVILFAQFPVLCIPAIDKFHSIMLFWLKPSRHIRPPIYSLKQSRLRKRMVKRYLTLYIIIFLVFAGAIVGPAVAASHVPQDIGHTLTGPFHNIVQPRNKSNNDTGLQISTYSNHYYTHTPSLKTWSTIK

Nakaseomyces glabratus [11] = test: Antifungal activity against Candida glabrata isolate 234 expressing wild type Fks1p and Fks2p F659V mutant by CLSI method in presence of 50% human serum; format: functional; outline: as §2
Nakaseomyces glabratus [12] = test: Antifungal activity against Candida glabrata isolate 5416 expressing wild type Fks1p and Fks2p W1375L mutant by CLSI method in presence of 50% human serum; format: functional; outline: as §2
[13] = molecular target: 1,3-beta-glucan synthase component FKS1 (Candida glabrata, UniProt E2GKZ4, S629P); test: Inhibition of Candida glabrata isolate 5847 1,3-beta-D-glucan synthase Fks1p S629P mutant/wild type Fks2p; parameters: species or system Nakaseomyces glabratus; outline: as §1
Sequence of 1,3-beta-glucan synthase component FKS1 (Candida glabrata, UniProt E2GKZ4, S629P) (E2GKZ4 entry or part of it S629P): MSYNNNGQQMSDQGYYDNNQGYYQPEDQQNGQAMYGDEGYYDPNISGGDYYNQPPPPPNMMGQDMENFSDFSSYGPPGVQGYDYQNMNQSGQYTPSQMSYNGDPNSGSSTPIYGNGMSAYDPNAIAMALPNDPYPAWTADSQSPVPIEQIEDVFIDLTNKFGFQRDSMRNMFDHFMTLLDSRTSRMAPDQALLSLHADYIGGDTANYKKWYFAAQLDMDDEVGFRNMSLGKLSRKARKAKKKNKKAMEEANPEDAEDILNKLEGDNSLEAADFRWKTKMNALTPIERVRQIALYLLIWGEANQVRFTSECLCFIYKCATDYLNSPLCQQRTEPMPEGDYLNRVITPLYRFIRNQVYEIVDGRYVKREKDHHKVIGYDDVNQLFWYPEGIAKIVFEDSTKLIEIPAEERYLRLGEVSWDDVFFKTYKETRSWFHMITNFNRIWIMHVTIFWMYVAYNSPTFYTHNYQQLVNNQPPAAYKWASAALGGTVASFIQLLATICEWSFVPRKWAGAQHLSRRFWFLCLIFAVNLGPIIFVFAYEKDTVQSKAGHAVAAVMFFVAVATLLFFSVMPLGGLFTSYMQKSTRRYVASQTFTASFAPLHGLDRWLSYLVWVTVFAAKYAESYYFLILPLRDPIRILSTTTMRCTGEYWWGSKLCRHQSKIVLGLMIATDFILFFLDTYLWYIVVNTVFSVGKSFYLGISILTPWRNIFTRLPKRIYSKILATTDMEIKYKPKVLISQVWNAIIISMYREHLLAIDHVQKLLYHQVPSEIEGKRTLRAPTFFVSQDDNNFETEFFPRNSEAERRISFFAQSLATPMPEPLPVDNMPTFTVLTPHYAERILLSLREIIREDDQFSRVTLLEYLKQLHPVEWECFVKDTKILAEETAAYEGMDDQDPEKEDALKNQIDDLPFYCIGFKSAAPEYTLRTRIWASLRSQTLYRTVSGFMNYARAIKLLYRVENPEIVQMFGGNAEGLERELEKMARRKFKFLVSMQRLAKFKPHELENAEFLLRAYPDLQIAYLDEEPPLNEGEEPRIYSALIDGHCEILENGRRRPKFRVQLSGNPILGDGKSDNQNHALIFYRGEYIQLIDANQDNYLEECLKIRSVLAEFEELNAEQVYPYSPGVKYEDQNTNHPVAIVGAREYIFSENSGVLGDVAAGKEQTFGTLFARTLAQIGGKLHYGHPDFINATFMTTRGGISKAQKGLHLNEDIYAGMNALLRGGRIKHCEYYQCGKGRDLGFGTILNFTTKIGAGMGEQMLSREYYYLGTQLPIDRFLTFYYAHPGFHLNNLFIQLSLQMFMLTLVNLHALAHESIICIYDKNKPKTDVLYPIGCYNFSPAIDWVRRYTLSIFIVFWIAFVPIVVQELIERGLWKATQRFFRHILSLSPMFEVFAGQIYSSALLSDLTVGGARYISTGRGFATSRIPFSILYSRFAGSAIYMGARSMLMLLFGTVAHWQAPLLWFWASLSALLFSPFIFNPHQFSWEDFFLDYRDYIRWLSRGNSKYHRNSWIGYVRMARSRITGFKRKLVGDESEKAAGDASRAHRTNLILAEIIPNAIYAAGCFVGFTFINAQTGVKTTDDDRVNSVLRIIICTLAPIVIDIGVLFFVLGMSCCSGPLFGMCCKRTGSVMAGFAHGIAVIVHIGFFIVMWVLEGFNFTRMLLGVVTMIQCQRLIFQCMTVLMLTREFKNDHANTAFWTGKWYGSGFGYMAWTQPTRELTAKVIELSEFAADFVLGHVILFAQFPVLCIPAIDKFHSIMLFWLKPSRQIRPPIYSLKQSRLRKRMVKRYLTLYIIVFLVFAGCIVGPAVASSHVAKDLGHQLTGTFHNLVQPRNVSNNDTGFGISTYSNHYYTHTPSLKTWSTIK

Nakaseomyces glabratus [14] = test: Antifungal activity against Candida glabrata ATCC 90030 expressing wild type Fks1p and Fks2p by CLSI method in presence of 50% human serum; format: functional; outline: as §2

Structure (SMILES) | IC50 [1] [nM] | IC50 [2] [ng/mL] | MIC (Nakaseomyces glabratus [3]) [µg/mL] | MIC (Nakaseomyces glabratus [4]) [µg/mL] | MIC (Nakaseomyces glabratus [5]) [µg/mL] | MIC (Nakaseomyces glabratus [6]) [µg/mL] | IC50 [7] [ng/mL] | IC50 [8] [ng/mL] | MIC (Nakaseomyces glabratus [9]) [µg/mL] | MIC (Nakaseomyces glabratus [10]) [µg/mL] | IC50 (1,3-beta-glucan synthase) [nM] | MIC (Nakaseomyces glabratus [11]) [µg/mL] | MIC (Nakaseomyces glabratus [12]) [µg/mL] | IC50 [13] [µM] | MIC (Nakaseomyces glabratus [14]) [µg/mL]
CCCCCOc1ccc(-c2cc(-c3ccc(C(=O)N[C@H]4C[C@@H](O)[C@@H](O)NC(=O)[C@@H]5[C@@H](O)[C@@H](C)CN5C(=O)[C@H]([C@H](O)CC(N)=O)NC(=O)[C@H]([C@H](O)[C@@H](O)c5ccc(O)c(OS(=O)(=O)O)c5)NC(=O)[C@@H]5C[C@@H](O)CN5C(=O)[C@H]([C@@H](C)O)NC4=O)cc3)no2)cc1 [MICAFUNGIN] (X1-[Orn(4R-OH,5R-OH)]T[Hyp][hTyr(3S-OH,4S-OH,3'-OSO3H)][Gln(3R-OH)][Pro(3S-OH,4S-Me)]; lactam 1-C) | 99.4 | 0.71 (≈ 0.000559 µM) | 8 | 4 | 1 (≈ 0.787 µM) | 0.06 (≈ 0.0472 µM) | 123.5 (≈ 0.0972 µM) | 413.4 (≈ 0.325 µM) | 4 (≈ 3.15 µM) | 0.25 (≈ 0.197 µM) | 79.2 | 8 | 2 | 0.673 | 0.25
CCCCCOc1ccc(-c2ccc(-c3ccc(C(=O)N[C@H]4C[C@@H](O)[C@@H](O)NC(=O)[C@@H]5[C@@H](O)[C@@H](C)CN5C(=O)[C@H]([C@@H](C)O)NC(=O)[C@H]([C@H](O)[C@@H](O)c5ccc(O)cc5)NC(=O)[C@@H]5C[C@@H](O)CN5C(=O)[C@H]([C@@H](C)O)NC4=O)cc3)cc2)cc1 [ANIDULAFUNGIN] ({pTerphenylCO(4''-OnC5H11)}-[Orn(4R-OH,5R-OH)]T[Hyp][hTyr(3S-OH,4S-OH)]T[Pro(3S-OH,4S-Me)]; lactam 1-C) | 97 | 1.91 (≈ 0.00168 µM) | 8 | 8 | 1 (≈ 0.877 µM) | 0.03 (≈ 0.0263 µM) | 160 (≈ 0.14 µM) | 2543.5 (≈ 2.23 µM) | 4 (≈ 3.51 µM) | 1 (≈ 0.877 µM) | 154 | 8 | 4 | 3.38 | 0.5
CC[C@H](C)C[C@H](C)CCCCCCCCC(=O)N[C@H]1C[C@@H](O)[C@@H](NCCN)NC(=O)[C@@H]2[C@@H](O)CCN2C(=O)[C@H]([C@H](O)CCN)NC(=O)[C@H]([C@H](O)[C@@H](O)c2ccc(O)cc2)NC(=O)[C@@H]2C[C@@H](O)CN2C(=O)[C@H]([C@@H](C)O)NC1=O [CASPOFUNGIN] | 638 | 1.92 (≈ 0.00176 µM) | 16 | 8 | 4 (≈ 3.66 µM) | 0.06 (≈ 0.0549 µM) | 117.2 (≈ 0.107 µM) | 5248.5 (≈ 4.8 µM) | 16 (≈ 14.6 µM) | 4 (≈ 3.66 µM) | 463 | 8 | 8 | 4.56 | 0.12
